Each structure is given as a SMILES string.

The subject of data set [1] is CD40 mRNA. The experiment in a line: […] CD40 expression in BCL1 cells treated with 1 uM peptide nucleic acid (PNA)conjugate; n=3. The class given is functional, cell-based. The conditions noted are these: Mus musculus. The method, boiled down:
(§1)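 Mouse BCL1 cells in DMEM with 10% FBS, given conjugate at 1, 3 or 10 μM by free uptake (no transfection agent) for 3 days. Cells trypsinised and stained 1 h with FITC anti-CD40 (HM40-3) or isotype control, then surface CD40 read by flow cytometry. Results are % untreated control, mean ± SD, n = 3.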

Data set [2] has as its system CD40 mRNA. Put plainly: […] CD40 expression in BCL1 cells treated with 3 uM peptide nucleic acid (PNA)conjugate; n=3. It counts as functional, cell-based. Particulars: Mus musculus. Summed up: as §1
Data set [3] deals with CD40 mRNA. Put plainly: […] CD40 expression in BCL1 cells treated with 10 uM peptide nucleic acid (PNA)conjugate; n=3. The class given is functional, cell-based. Particulars: Mus musculus. The method, boiled down:
as §1

Data set [4] deals with BCL1. Put plainly: Inhibitory concentration against BCL1 cell proliferation in WST-1 assay; Range 10-20. It counts as functional, Mus musculus. Summed up: (§2)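 BCL1 cells, 2000 per well, grown in DMEM with 10% FBS at 37 °C and 5% CO2. Exposed to conjugate for 3 days, then viable cells read by WST-1 absorbance at 450 nm. Value is the concentration at which absorbance fell below 50% of untreated control; triplicates.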
(Tetrazolium dyes change colour on reduction, which living cells bring about.)

Data set [5] is described as follows: Half-life of the conjugate when treated with 10% foetal bovine serum for enzymatic stability. It counts as ADME, Bos taurus. The conditions noted are these: cattle. Summed up: (§3)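 Conjugates at 20 μM in 10% FBS RPMI 1640 medium or 25% mouse serum (Hepes-stabilised, diluted in PBS, pH 7.1–7.4), incubated at 37 °C. Sampled to 168 h (FBS) or 48 h (serum); proteins precipitated with 10% DCA, PNA 6mer internal standard added. Analysed by C3 RP-HPLC at 60 °C; t1/2 from normalised full-length peak area versus time.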

Data set [6] can be described thus: Half-life of the conjugate when treated with 25% murine serum for enzymatic stability; No degradation observed within the period of time indicated. It counts as ADME. The conditions noted are these: mouse. Summed up: as §3
For data set [7], the system named is BCL1. Put plainly: Inhibitory concentration against BCL1 cell proliferation in WST-1 assay. The class given is functional, Mus musculus. The method, boiled down: as §2
Data set [8] can be described thus: Average tissue concentration of conjugate at a dose of 3 mg/Kg in BALB/c mice large intestine when given i.v. measured after 24 h; n=3. It counts as ADME, tissue-based. The conditions noted are these: mouse, in vivo, iv.
Data set [9] can be described thus: Average tissue concentration of conjugate at a dose of 3 mg/Kg in BALB/c mice MLN when given i.v. measured after 24 h; n=3. The class given is ADME. Particulars: mouse, in vivo, iv.
Data set [10] is described as follows: Average tissue concentration of conjugate at a dose of 3 mg/Kg in BALB/c mice injection site when given s.c. measured after 24 h; n=3. The class given is ADME. The conditions noted are these: mouse, in vivo, sc.
The nature of data set [11]: Average tissue concentration of conjugate at a dose of 3 mg/Kg in BALB/c mice large intestine when given s.c. measured after 24 h; n=3. Particulars: mouse, in vivo, sc. It counts as ADME, tissue-based.
A short description of data set [12]: Average tissue concentration of conjugate at a dose of 3 mg/Kg in BALB/c mice skeletal muscle when given i.v. measured after 24 h; n=3. The class given is ADME, tissue-based. Particulars: mouse, in vivo, iv.
Data set [13] in a line: Average tissue concentration of conjugate at a dose of 3 mg/Kg in BALB/c mice skeletal muscle when given s.c. measured after 24 h; n=3. It counts as ADME, tissue-based. Particulars: mouse, in vivo, sc.
Data set [14] can be described thus: Average tissue concentration of conjugate at a dose of 3 mg/Kg in BALB/c mice small intestine when given i.v. measured after 24 h; n=3. The class given is ADME, tissue-based. The conditions noted are these: mouse, in vivo, iv.
A short description of data set [15]: Average tissue concentration of conjugate at a dose of 3 mg/Kg in BALB/c mice small intestine when given s.c. measured after 24 h; n=3. The conditions noted are these: mouse, in vivo, sc. The class given is ADME, tissue-based.
Data set [16] is described as follows: Average tissue concentration of conjugate at a dose of 3 mg/Kg in BALB/c mice MLN when given s.c. measured after 24 h; n=3. The class given is ADME. Particulars: mouse, in vivo, sc.
Data set [17] in a line: Average tissue concentration of conjugate at a dose of 3 mg/Kg in BALB/c mice skin when given i.v. measured after 24 h; n=3. Particulars: mouse, in vivo, iv. It counts as ADME.
Data set [18] can be described thus: Average tissue concentration of conjugate at a dose of 3 mg/Kg in BALB/c mice skin when given s.c. measured after 24 h; n=3. Particulars: mouse, in vivo, sc. It counts as ADME.
A short description of data set [19]: Average tissue concentration of conjugate at a dose of 3 mg/Kg in BALB/c mice heart when given i.v. measured after 24 h; n=3. The class given is ADME, tissue-based. Particulars: mouse, in vivo, iv.
Data set [20] in a line: Average tissue concentration of conjugate at a dose of 3 mg/Kg in BALB/c mice heart when given s.c. measured after 24 h; n=3. The conditions noted are these: mouse, in vivo, sc. It counts as ADME, tissue-based.
Data set [21] can be described thus: Average tissue concentration of conjugate at a dose of 3 mg/Kg in BALB/c mice liver when given i.v. measured after 24 h; n=3. The class given is ADME, tissue-based. Particulars: mouse, in vivo, iv.
A short description of data set [22]: Average tissue concentration of conjugate at a dose of 3 mg/Kg in BALB/c mice liver when given s.c. measured after 24 h; n=3. The conditions noted are these: mouse, in vivo, sc. The class given is ADME, tissue-based.
The nature of data set [23]: Average tissue concentration of conjugate at a dose of 3 mg/Kg in BALB/c mice lungs when given i.v. measured after 24 h; n=3. The class given is ADME. Particulars: mouse, in vivo, iv.
A short description of data set [24]: Average tissue concentration of conjugate at a dose of 3 mg/Kg in BALB/c mice lungs when given s.c. measured after 24 h; n=3. The class given is ADME. Particulars: mouse, in vivo, sc.
A short description of data set [25]: Average tissue concentration of conjugate at a dose of 3 mg/Kg in BALB/c mice kidney when given i.v. measured after 24 h; n=3. It counts as ADME. The conditions noted are these: mouse, in vivo, iv.
Data set [26] can be described thus: Average tissue concentration of conjugate at a dose of 3 mg/Kg in BALB/c mice kidney when given s.c. measured after 24 h; n=3. The class given is ADME. The conditions noted are these: mouse, in vivo, sc.
The nature of data set [27]: Average tissue concentration of conjugate at a dose of 3 mg/Kg in BALB/c mice spleen when given i.v. measured after 24 h; n=3. The class given is ADME, tissue-based. The conditions noted are these: mouse, in vivo, iv.
Data set [28] can be described thus: Average tissue concentration of conjugate at a dose of 3 mg/Kg in BALB/c mice spleen when given s.c. measured after 24 h; n=3. It counts as ADME, tissue-based. Particulars: mouse, in vivo, sc.
A short description of data set [29]: Average tissue concentration of conjugate at a dose of 3 mg/Kg in BALB/c mice testes when given i.v. measured after 24 h; n=3. It counts as ADME, tissue-based, Testis. Particulars: mouse, in vivo, iv.
The nature of data set [30]: Average tissue concentration of conjugate at a dose of 3 mg/Kg in BALB/c mice testes when given s.c. measured after 24 h; n=3. It counts as ADME, tissue-based, Testis. The conditions noted are these: mouse, in vivo, sc.
Data set [31] can be described thus: Average tissue concentration of conjugate at a dose of 3 mg/Kg in BALB/c mice pancreas when given i.v. measured after 24 h; n=3. It counts as ADME. Particulars: mouse, in vivo, iv.
A short description of data set [32]: Average tissue concentration of conjugate at a dose of 3 mg/Kg in BALB/c mice pancreas when given s.c. measured after 24 h; n=3. It counts as ADME. The conditions noted are these: mouse, in vivo, sc.
Data set [33] in a line: Half-life of the conjugate when treated with 25% murine serum for enzymatic stability. The class given is ADME. Particulars: mouse. Summed up: as §3
Data set [34] is described as follows: Half-life of the conjugate when treated with 10% foetal bovine serum for enzymatic stability; No degradation observed within the period of time indicated. The class given is ADME, Bos taurus. The conditions noted are these: cattle. Summed up:
as §3

As usually defined, the IC50 is the midpoint of a concentration-inhibition curve. Higher therefore signals lower potency. The half-life is the time needed for the level to fall by half in the phase considered. Lower therefore signals fast loss. `NCCCC[C@@H](C=O)NC(=O)[C@@H](CCCCN)NC(=O)[C@@H](CCCCN)NC(=O)[C@@H](CCCCN)NC(=O)[C@@H](CCCCN)NC(=O)[C@@H](CCCCN)NC(=O)[C@@H](CCCCN)NC(=O)[C@@H](CCCCN)NC(=O)[C@H](N)CCCCN`: the UTC in [1] worked out at 97%; in data set [2], 81%; in data set [3], 54%. For the same compound, the IC50 in [4] was 20 µM. Besides, the half-life in [5] is > 168 h; in data set [6] it was > 48 h.
Regarding `NCCCC[C@@H](C=O)NC(=O)[C@H](CCCCN)NC(=O)[C@H](CCCCN)NC(=O)[C@H](CCCCN)NC(=O)[C@H](CCCCN)NC(=O)[C@H](CCCCN)NC(=O)[C@H](CCCCN)NC(=O)[C@H](CCCCN)NC(=O)[C@@H](N)CCCCN`, the UTC is 88% [middle of 7 runs] in [1] and 39% [middle of 7 runs] in [3]. In data set [7], the “IC50 for cell proliferation” value is 20 µM. Besides, the Biodistribution in data set [8] was determined as 2.07 ug equiv/g; in data set [9], 1.94 ug equiv/g; in data set [10] it was 20 ug equiv/g; in data set [11], 0.31 ug equiv/g; in data set [12] it was 0.29 ug equiv/g; in data set [13], 0.2 ug equiv/g. Moreover, the Biodistribution in data set [14] worked out at 1.31 ug equiv/g; in data set [15] it was 0.26 ug equiv/g; in [16], 0.76 ug equiv/g; in data set [17], 1.25 ug equiv/g; in data set [18], 0.75 ug equiv/g; in data set [19], 0.18 ug equiv/g. Moreover, the Biodistribution stood at 0.07 ug equiv/g in data set [20]; 11.47 ug equiv/g in data set [21]; 5.44 ug equiv/g in data set [22]; 0.22 ug equiv/g in data set [23]; 0.1 ug equiv/g in [24]; 12.74 ug equiv/g in [25]. Besides, the Biodistribution in [26] is listed as 11.55 ug equiv/g; in data set [27] it was 3.68 ug equiv/g; in data set [28] it was 1.51 ug equiv/g; in [29], 0.38 ug equiv/g; in data set [30], 0.23 ug equiv/g; in [31], 0.6 ug equiv/g. In data set [32], this compound showed a Biodistribution of 0.2 ug equiv/g. For the same compound, the half-life is 6.7 h in data set [33] and > 168 h in data set [34].

These data come from ChEMBL document CHEMBL1141128, “Structure-activity relationship study on a simple cationic peptide motif for cellular delivery of antisense peptide nucleic acid” (J Med Chem, 2005).
